Assay results published in ChEMBL document CHEMBL5303300, “EUbOPEN Chemogenomics Library - Multiplex” (2023).
Several values for one entry are separate records, joined by “and”; a condition that tells them apart may be missing. Equal entries are not always repeated.

System: HEK-293T
Test: Multiplex assay against HEK293T
Type: toxicity, cell-based
Conditions: human, number of replicates 2
Procedure, shortened: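 Imaging took place on a CQ1 microscope at 37°C and 5% CO2 once compound had been added to live cells stained at seeding with Hoechst33342, BioTracker Green Microtubule Cytoskeleton Dye, MitoTracker Red and Annexin V Alexa Fluor 680. CellPathfinder machine-learning gating classed cells as Hoechst high-intensity objects or normal cells, classed normal cells as having healthy, pyknosed or fragmented nuclei, and classed pyknosed cells as mitotic or apoptotic. Tubulin, mitochondrial-mass and membrane-permeability phenotypes are per cents of the healthy-nucleus cells.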

[1] = 12 h, 1 µM, compound concentration 1 uM
[2] = 12 h, 10 µM, compound concentration 10 uM
[3] = 24 h, 1 µM, compound concentration 1 uM
[4] = 24 h, 10 µM, compound concentration 10 uM
[5] = 48 h, 1 µM, compound concentration 1 uM
[6] = 48 h, 10 µM, compound concentration 10 uM

CC(C)NC(=O)[C@H]1CCC[C@H]1Nc1nc(Nc2ccc(C(=O)N(C)C3CCN(C)CC3)cc2)ncc1Cl
Population Apoptotic (%) [1]: 64% and 57% | Population Fragmented Nuclei (%) [1]: 3% and 1% | Population Healthy Nuclei (%) [1]: 79% and 87% | Population Hoechst High Intensity Objects (%) [1]: 7% and 8% | Population Membrane Permeable-Phenotype (%) [1]: 4% and 2% | Population Mitochondria Different-Phenotype (%) [1]: 17% and 15% | Population Mitotic Cells (%) [1]: 35% and 42% | Population Normal (%) [1]: 92% and 91% | Population Pyknosed Nuclei (%) [1]: 16% and 10% | Population Tubulin-Different-Phenotype (%) [1]: 60% and 58% | Total Cell Count [1]: 568 and 503 | Population Apoptotic (%) [2]: 47% and 56% | Population Fragmented Nuclei (%) [2]: 3% and 2% | Population Healthy Nuclei (%) [2]: 87% and 86% | Population Hoechst High Intensity Objects (%) [2]: 8% and 7% | Population Membrane Permeable-Phenotype (%) [2]: 4% | Population Mitochondria Different-Phenotype (%) [2]: 29% and 30% | Population Mitotic Cells (%) [2]: 52% and 43% | Population Normal (%) [2]: 91% and 92% | Population Pyknosed Nuclei (%) [2]: 9% and 10% | Population Tubulin-Different-Phenotype (%) [2]: 88% and 87% | Total Cell Count [2]: 520 and 480 | Population Apoptotic (%) [3]: 64% and 61% | Population Fragmented Nuclei (%) [3]: 5% and 6% | Population Healthy Nuclei (%) [3]: 76% and 84% | Population Hoechst High Intensity Objects (%) [3]: 9% and 10% | Population Membrane Permeable-Phenotype (%) [3]: 2% | Population Mitochondria Different-Phenotype (%) [3]: 9% and 5% | Population Mitotic Cells (%) [3]: 35% and 38% | Population Normal (%) [3]: 90% and 89% | Population Pyknosed Nuclei (%) [3]: 17% and 8% | Population Tubulin-Different-Phenotype (%) [3]: 43% and 37% | Total Cell Count [3]: 653 and 524 | Population Apoptotic (%) [4]: 52% and 54% | Population Fragmented Nuclei (%) [4]: 3% and 4% | Population Healthy Nuclei (%) [4]: 85% and 87% | Population Hoechst High Intensity Objects (%) [4]: 6% and 9% | Population Membrane Permeable-Phenotype (%) [4]: 6% and 3% | Population Mitochondria Different-Phenotype (%) [4]: 16% and 18% | Population Mitotic Cells (%) [4]: 47% and 45% | Population Normal (%) [4]: 93% and 90% | Population Pyknosed Nuclei (%) [4]: 11% and 7% | Population Tubulin-Different-Phenotype (%) [4]: 74% and 81% | Total Cell Count [4]: 514 and 516 | Population Apoptotic (%) [5]: 68% and 45% | Population Fragmented Nuclei (%) [5]: 9% and 8% | Population Healthy Nuclei (%) [5]: 84% and 89% | Population Hoechst High Intensity Objects (%) [5]: 9% and 10% | Population Membrane Permeable-Phenotype (%) [5]: 3% and 1% | Population Mitochondria Different-Phenotype (%) [5]: 1% and 2% | Population Mitotic Cells (%) [5]: 31% and 54% | Population Normal (%) [5]: 90% and 89% | Population Pyknosed Nuclei (%) [5]: 5% and 2% | Population Tubulin-Different-Phenotype (%) [5]: 22% and 20% | Total Cell Count [5]: 714 and 606 | Population Apoptotic (%) [6]: 47% and 53% | Population Fragmented Nuclei (%) [6]: 8% and 10% | Population Healthy Nuclei (%) [6]: 84% and 85% | Population Hoechst High Intensity Objects (%) [6]: 10% and 11% | Population Membrane Permeable-Phenotype (%) [6]: 3% and 4% | Population Mitochondria Different-Phenotype (%) [6]: 5% | Population Mitotic Cells (%) [6]: 52% and 46% | Population Normal (%) [6]: 89% and 88% | Population Pyknosed Nuclei (%) [6]: 6% and 4% | Population Tubulin-Different-Phenotype (%) [6]: 67% and 70% | Total Cell Count [6]: 617 and 637

COC(=O)Nc1nc2c(s1)-c1c(c(-c3cccnc3)nn1-c1ccc(C3(N(C)C)CC3)cc1)CC2.Cl.Cl
Population Apoptotic (%) [1]: 62% and 58% | Population Fragmented Nuclei (%) [1]: 5% and 1% | Population Healthy Nuclei (%) [1]: 82% and 89% | Population Hoechst High Intensity Objects (%) [1]: 11% and 10% | Population Membrane Permeable-Phenotype (%) [1]: 1% | Population Mitochondria Different-Phenotype (%) [1]: 41% and 51% | Population Mitotic Cells (%) [1]: 37% and 41% | Population Normal (%) [1]: 88% and 89% | Population Pyknosed Nuclei (%) [1]: 12% and 9% | Population Tubulin-Different-Phenotype (%) [1]: 75% and 76% | Total Cell Count [1]: 359 and 348 | Population Apoptotic (%) [2]: 73% and 64% | Population Fragmented Nuclei (%) [2]: 5% | Population Healthy Nuclei (%) [2]: 75% and 82% | Population Hoechst High Intensity Objects (%) [2]: 17% and 10% | Population Membrane Permeable-Phenotype (%) [2]: 3% | Population Mitochondria Different-Phenotype (%) [2]: 66% and 52% | Population Mitotic Cells (%) [2]: 26% and 35% | Population Normal (%) [2]: 82% and 89% | Population Pyknosed Nuclei (%) [2]: 18% and 11% | Population Tubulin-Different-Phenotype (%) [2]: 90% and 87% | Total Cell Count [2]: 245 and 351 | Population Apoptotic (%) [3]: 66% and 71% | Population Fragmented Nuclei (%) [3]: 4% | Population Healthy Nuclei (%) [3]: 81% and 82% | Population Hoechst High Intensity Objects (%) [3]: 20% and 17% | Population Membrane Permeable-Phenotype (%) [3]: 2% and 1% | Population Mitochondria Different-Phenotype (%) [3]: 43% and 55% | Population Mitotic Cells (%) [3]: 33% and 28% | Population Normal (%) [3]: 79% and 82% | Population Pyknosed Nuclei (%) [3]: 14% and 12% | Population Tubulin-Different-Phenotype (%) [3]: 81% and 85% | Total Cell Count [3]: 313 and 342 | Population Apoptotic (%) [4]: 67% and 58% | Population Fragmented Nuclei (%) [4]: 8% and 6% | Population Healthy Nuclei (%) [4]: 70% and 78% | Population Hoechst High Intensity Objects (%) [4]: 15% and 18% | Population Membrane Permeable-Phenotype (%) [4]: 4% and 3% | Population Mitochondria Different-Phenotype (%) [4]: 70% and 52% | Population Mitotic Cells (%) [4]: 32% and 41% | Population Normal (%) [4]: 85% and 81% | Population Pyknosed Nuclei (%) [4]: 21% and 14% | Population Tubulin-Different-Phenotype (%) [4]: 86% and 82% | Total Cell Count [4]: 240 and 296 | Population Apoptotic (%) [5]: 62% | Population Fragmented Nuclei (%) [5]: 11% and 8% | Population Healthy Nuclei (%) [5]: 81% and 80% | Population Hoechst High Intensity Objects (%) [5]: 23% and 25% | Population Membrane Permeable-Phenotype (%) [5]: 1% | Population Mitochondria Different-Phenotype (%) [5]: 19% and 27% | Population Mitotic Cells (%) [5]: 37% | Population Normal (%) [5]: 76% and 74% | Population Pyknosed Nuclei (%) [5]: 6% and 11% | Population Tubulin-Different-Phenotype (%) [5]: 78% and 76% | Total Cell Count [5]: 490 and 355 | Population Apoptotic (%) [6]: 64% and 60% | Population Fragmented Nuclei (%) [6]: 8% and 11% | Population Healthy Nuclei (%) [6]: 77% and 80% | Population Hoechst High Intensity Objects (%) [6]: 17% and 20% | Population Membrane Permeable-Phenotype (%) [6]: 3% and 2% | Population Mitochondria Different-Phenotype (%) [6]: 45% and 39% | Population Mitotic Cells (%) [6]: 35% and 40% | Population Normal (%) [6]: 82% and 79% | Population Pyknosed Nuclei (%) [6]: 13% and 8% | Population Tubulin-Different-Phenotype (%) [6]: 80% and 77% | Total Cell Count [6]: 310 and 354

COc1ccncc1C(=O)NC(=O)Nc1ccc(-c2ccccc2)c(C(F)(F)F)c1
Population Apoptotic (%) [1]: 56% and 45% | Population Fragmented Nuclei (%) [1]: 2% and 4% | Population Healthy Nuclei (%) [1]: 87% and 84% | Population Hoechst High Intensity Objects (%) [1]: 7% and 8% | Population Membrane Permeable-Phenotype (%) [1]: 2% and 3% | Population Mitochondria Different-Phenotype (%) [1]: 23% and 12% | Population Mitotic Cells (%) [1]: 43% and 54% | Population Normal (%) [1]: 93% and 91% | Population Pyknosed Nuclei (%) [1]: 10% and 11% | Population Tubulin-Different-Phenotype (%) [1]: 55% and 46% | Total Cell Count [1]: 543 and 715 | Population Apoptotic (%) [2]: 49% and 44% | Population Fragmented Nuclei (%) [2]: 3% and 4% | Population Healthy Nuclei (%) [2]: 81% and 84% | Population Hoechst High Intensity Objects (%) [2]: 7% | Population Membrane Permeable-Phenotype (%) [2]: 2% | Population Mitochondria Different-Phenotype (%) [2]: 28% and 21% | Population Mitotic Cells (%) [2]: 50% and 55% | Population Normal (%) [2]: 92% | Population Pyknosed Nuclei (%) [2]: 14% and 11% | Population Tubulin-Different-Phenotype (%) [2]: 66% and 52% | Total Cell Count [2]: 484 and 596 | Population Apoptotic (%) [3]: 43% and 39% | Population Fragmented Nuclei (%) [3]: 3% and 5% | Population Healthy Nuclei (%) [3]: 88% and 86% | Population Hoechst High Intensity Objects (%) [3]: 6% and 9% | Population Membrane Permeable-Phenotype (%) [3]: 2% | Population Mitochondria Different-Phenotype (%) [3]: 4% and 6% | Population Mitotic Cells (%) [3]: 56% and 60% | Population Normal (%) [3]: 93% and 90% | Population Pyknosed Nuclei (%) [3]: 7% | Population Tubulin-Different-Phenotype (%) [3]: 33% and 30% | Total Cell Count [3]: 828 and 1052 | Population Apoptotic (%) [4]: 61% and 41% | Population Fragmented Nuclei (%) [4]: 8% and 6% | Population Healthy Nuclei (%) [4]: 82% and 85% | Population Hoechst High Intensity Objects (%) [4]: 9% and 8% | Population Membrane Permeable-Phenotype (%) [4]: 2% | Population Mitochondria Different-Phenotype (%) [4]: 11% and 7% | Population Mitotic Cells (%) [4]: 38% and 58% | Population Normal (%) [4]: 90% and 91% | Population Pyknosed Nuclei (%) [4]: 9% and 8% | Population Tubulin-Different-Phenotype (%) [4]: 38% and 32% | Total Cell Count [4]: 722 and 835 | Population Apoptotic (%) [5]: 8% and 9% | Population Fragmented Nuclei (%) [5]: 11% | Population Healthy Nuclei (%) [5]: 85% | Population Hoechst High Intensity Objects (%) [5]: 9% | Population Membrane Permeable-Phenotype (%) [5]: 5% and 4% | Population Mitochondria Different-Phenotype (%) [5]: 0% | Population Mitotic Cells (%) [5]: 91% and 90% | Population Normal (%) [5]: 90% | Population Pyknosed Nuclei (%) [5]: 3% | Population Tubulin-Different-Phenotype (%) [5]: 14% and 12% | Total Cell Count [5]: 2070 and 2556 | Population Apoptotic (%) [6]: 26% and 21% | Population Fragmented Nuclei (%) [6]: 11% and 12% | Population Healthy Nuclei (%) [6]: 84% | Population Hoechst High Intensity Objects (%) [6]: 7% and 8% | Population Membrane Permeable-Phenotype (%) [6]: 4% and 6% | Population Mitochondria Different-Phenotype (%) [6]: 1% | Population Mitotic Cells (%) [6]: 73% and 78% | Population Normal (%) [6]: 92% and 91% | Population Pyknosed Nuclei (%) [6]: 4% and 3% | Population Tubulin-Different-Phenotype (%) [6]: 23% and 19% | Total Cell Count [6]: 1542 and 1838
